≈ marks a conversion by molar mass, not a printed value.
How the values were obtained:
[1] = Permeability of compound at pH 7.4 by PAMPA assay; assay type: ADME; conditions: read-out: permeability
Outline: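 Stirring double-sink PAMPA using a lipid/dodecane membrane tuned for GI passive permeability, pH 7.4 on donor and acceptor sides. Compound at 0.05 mM (0.5% DMSO), 30 min permeation at room temperature with donor stirring. Donor and acceptor concentrations read by UV plate reader.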

[2] = Kinetic solubility of the compound in pH 7.4 phosphate buffer measured after 6 hrs by UV spectroscopy; assay type: physicochemical; conditions: read-out: Kinetic_solubility
[3] = Metabolic stability in rat liver microsomes assessed as half life incubated for 15 mins by high resolution LC/MS analysis; assay type: ADME, Microsome; conditions: 0.25 h
Outline: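 Rat liver microsomes (0.5 mg/mL protein) with 1.0 μM compound and NADPH regenerating system in 100 mM phosphate pH 7.4, 15 min at 37 °C. Quenched with acetonitrile containing albendazole internal standard. Percent remaining measured by high-resolution LC/MS.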

[4] = tested on: Isocitrate dehydrogenase [NADP] cytoplasmic (Homo sapiens), O75874 [R132H]; experiment: Inhibition of IDH1 R132H mutant (unknown origin) expressed in human U87 cells assessed as R-2-hydroxyglutarate production at 100 nM after 48 hrs by LC-MS analysis; assay type: cell-based; set-up: scale not given: the % may be the effect or the level left
Outline: (§1)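 U87-R132H cells (8000/well, DMEM high glucose, 10% FBS) were seeded, cultured overnight at 37 °C and 5% CO2, then given compound or DMSO. After 48 h, 2-HG secreted into the medium was measured by RapidFire LC-MS. Cell viability was checked by CellTiter-Glo.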

[5] = tested on: Isocitrate dehydrogenase [NADP] cytoplasmic (Homo sapiens), O75874 [R132H]; experiment: Inhibition of IDH1 R132H mutant (unknown origin) expressed in human U87 cells assessed as R-2-hydroxyglutarate production at 500 nM after 48 hrs by LC-MS analysis; assay type: cell-based; set-up: scale not given: the % may be the effect or the level left; outline: as §1
[6] = biological target: Isocitrate dehydrogenase [NADP] cytoplasmic (Homo sapiens, UniProt O75874, R132C); experiment: Inhibition of IDH1 R132C mutant (unknown origin) assessed as reduction in NADPH consumption using alpha-KG as substrate incubated for 5 mins by diaphorase/resazurin-coupled system
[7] = biological target: Isocitrate dehydrogenase [NADP] cytoplasmic (Homo sapiens, UniProt O75874, R132H); experiment: Inhibition of IDH1 R132H mutant (unknown origin) assessed as reduction in NADPH consumption using alpha-KG as substrate incubated for 5 mins by diaphorase/resazurin-coupled system
[8] = tested on: Isocitrate dehydrogenase [NADP] cytoplasmic (Homo sapiens), O75874 [R132H]; experiment: Inhibition of IDH1 R132H mutant (unknown origin) assessed as reduction in NADPH consumption using alpha-KG as substrate at 38 uM incubated for 5 mins by diaphorase/resazurin-coupled system relative to control
[9] = tested on: Isocitrate dehydrogenase [NADP] cytoplasmic (Homo sapiens), O75874 [R132C]; experiment: Inhibition of IDH1 R132C mutant (unknown origin) assessed as reduction in NADPH consumption using alpha-KG as substrate at 38 uM incubated for 5 mins by diaphorase/resazurin-coupled system relative to control
Chain of Isocitrate dehydrogenase [NADP] cytoplasmic (Homo sapiens), O75874 [R132C] (O75874 whole entry R132C): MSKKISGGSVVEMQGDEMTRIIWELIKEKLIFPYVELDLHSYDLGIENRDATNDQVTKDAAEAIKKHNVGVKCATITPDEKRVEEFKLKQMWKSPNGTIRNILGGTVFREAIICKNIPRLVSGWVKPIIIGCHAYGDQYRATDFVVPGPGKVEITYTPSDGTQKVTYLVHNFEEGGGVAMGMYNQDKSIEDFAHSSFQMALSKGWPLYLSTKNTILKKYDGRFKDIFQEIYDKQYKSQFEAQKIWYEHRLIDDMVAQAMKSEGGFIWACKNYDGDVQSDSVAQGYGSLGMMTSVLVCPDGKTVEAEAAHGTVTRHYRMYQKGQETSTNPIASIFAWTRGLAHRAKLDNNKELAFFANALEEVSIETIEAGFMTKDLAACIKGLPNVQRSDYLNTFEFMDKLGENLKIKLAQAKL

Chain of Isocitrate dehydrogenase [NADP] cytoplasmic (Homo sapiens), O75874 [R132H] (O75874 whole entry R132H): as the sequence (O75874 whole entry R132C) above, with C132H counted along it
Chain of Isocitrate dehydrogenase [NADP] cytoplasmic (Homo sapiens, UniProt O75874, R132H) (O75874 2-414 R132H limits assumed): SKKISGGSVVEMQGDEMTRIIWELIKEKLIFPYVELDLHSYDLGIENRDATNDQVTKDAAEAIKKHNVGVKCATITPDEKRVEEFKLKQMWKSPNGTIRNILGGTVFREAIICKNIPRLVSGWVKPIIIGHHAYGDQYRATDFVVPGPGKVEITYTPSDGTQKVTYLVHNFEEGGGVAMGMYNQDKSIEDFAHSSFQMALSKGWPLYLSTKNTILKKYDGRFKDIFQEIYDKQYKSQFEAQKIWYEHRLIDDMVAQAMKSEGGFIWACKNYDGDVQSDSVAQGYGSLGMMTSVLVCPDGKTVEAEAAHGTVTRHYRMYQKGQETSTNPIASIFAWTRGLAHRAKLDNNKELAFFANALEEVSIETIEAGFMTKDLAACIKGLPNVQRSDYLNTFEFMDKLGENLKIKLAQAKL
Chain of Isocitrate dehydrogenase [NADP] cytoplasmic (Homo sapiens, UniProt O75874, R132C) (O75874 2-414 R132C limits assumed): as the sequence (O75874 2-414 R132H limits assumed) above, with H131C counted along it

Papp [1] | solubility kinetic at 6 h [2] | t1/2 [3] | Activity [4] | Activity [5] | IC50 [6] | IC50 [7] | inhibition [8] | inhibition [9] | SMILES
160 nm/s | < 1 µg/mL | 17 min | 33% | 12% | 0.12 µM | 0.11 µM | 98% | 83% | CCc1cccc(CC)c1-n1c(CC(C)C)c(C(=O)N2CCNCC2)cc(-c2nc(-c3ccc(Cl)cc3)cs2)c1=O
1340 nm/s | < 1 µg/mL | 27 min |  |  | 0.1 µM | 0.075 µM | 97% | 82% | CCCc1c(C(=O)N2CCNCC2)cc(-c2nc(-c3ccc(Cl)cc3)cs2)c(=O)n1-c1c(CC)cccc1CC
400 nm/s | < 1 µg/mL | 17 min | 14% | 11% | 0.053 µM | 0.039 µM |  |  | CCc1cccc(CC)c1-n1c(C=C(C)C)c(C(=O)N2CCNCC2C)cc(-c2nc(-c3ccc(Cl)cc3)cs2)c1=O (stereo not given)
 |  |  | 11% | 8% | 0.046 µM | 0.044 µM |  |  | CCc1cccc(CC)c1-n1c(C=C(C)C)c(C(=O)N2CCNC(C)C2)cc(-c2nc(-c3ccc(Cl)cc3)cs2)c1=O (stereo not given)
5490 nm/s | < 1 µg/mL | > 30 min | 40% | 19% | 0.075 µM | 0.114 µM |  |  | CCc1ccc(OC)cc1-n1c(C=C(C)C)c(C(=O)N2CCNCC2)cc(-c2nc(-c3ccc(Cl)cc3)cs2)c1=O
 |  |  |  |  | 3.8 µM | 1.6 µM | 105% | 77% | CCc1cccc(CC)c1-n1c(C)c(C(=O)NCC(N)=O)cc(-c2nc(-c3ccc(Cl)cc3)cs2)c1=O
480 nm/s | < 1 µg/mL | 12 min | 17% | 14% | 0.048 µM | 0.078 µM |  |  | CCc1cccc(CC)c1-n1c(C=C(C)C)c(C(=O)N2CCNC3(CC3)C2)cc(-c2nc(-c3ccc(Cl)cc3)cs2)c1=O
 |  |  |  |  | 11 µM | 1.2 µM | 106% | 87% | CCc1cccc(CC)c1-n1c(C)c(C(=O)NCC(=O)O)cc(-c2nc(-c3ccc(Cl)cc3)cs2)c1=O
 |  |  |  |  | 0.6 µM | 0.24 µM | 101% | 82% | CCc1cccc(CC)c1-n1c(CCC(F)(F)F)c(C(=O)N2CCNCC2)cc(-c2nc(-c3ccc(Cl)cc3)cs2)c1=O
 |  |  |  |  | 2.5 µM | 2.2 µM | 82% | 77% | COc1ccc(OC)c(-n2c3c(cc(-c4nc(-c5ccc(Cl)cc5)c[nH]4)c2=O)C(=O)CC(C)(C)C3)c1
 |  |  |  |  | 1.3 µM | 1 µM | 97% | 80% | COc1ncccc1-n1c2c(cc(-c3nc(-c4ccc(Cl)cc4)cs3)c1=O)C(=O)CC(C)(C)C2
 |  |  |  |  | 0.5 µM | 0.79 µM | 89% | 86% | CCc1cccc(C)c1-n1c2c(cc(-c3nc(-c4ccc(Cl)cc4)cs3)c1=O)C(=O)CC(C)(C)C2
 |  |  |  |  | 2 µM | 0.42 µM | 104% | 96% | CCc1cccc(CC)c1-n1c(C)c(C(=O)NCCO)cc(-c2nc(-c3ccc(Cl)cc3)cs2)c1=O
 |  |  |  |  | 0.47 µM | 0.47 µM | 94% | 83% | COC(=O)c1ccsc1-n1c2c(cc(-c3nc(-c4ccc(Cl)cc4)cs3)c1=O)C(=O)CC(C)(C)C2
 |  |  |  |  | 0.98 µM | 1.1 µM | 93% | 79% | CCc1cccc(CC)c1-n1c(CC2CCOCC2)c(C(=O)N2CCNCC2)cc(-c2nc(-c3ccc(Cl)cc3)cs2)c1=O
< 10 nm/s | 16 µg/mL (≈ 25.3 µM) | 23 min | 29% | 10% | 0.064 µM | 0.055 µM |  |  | CCc1cccc(CC)c1-n1c(C=C(C)C)c(C(=O)N2CCNC(C(=O)O)C2)cc(-c2nc(-c3ccc(Cl)cc3)cs2)c1=O (stereo not given)
 |  |  |  |  | 2 µM | 1.2 µM | 98% | 86% | CCc1cccc(CC)c1-n1c(C)c(C(=O)N(C)C)cc(-c2nc(-c3ccc(Cl)cc3)cs2)c1=O
 |  |  |  |  | 1.5 µM | 0.21 µM | 103% | 93% | CCc1cccc(CC)c1-n1c(C)c(C(=O)N2CCNCC2)cc(-c2nc(-c3ccc(Cl)cc3)cs2)c1=O
 |  |  |  |  | 0.28 µM | 0.57 µM | 98% | 78% | CC1(C)CC(=O)c2cc(-c3nc(-c4ccc(Cl)cc4)cs3)c(=O)n(-c3ccccc3OC(F)(F)F)c2C1
 |  |  |  |  | 4.1 µM | 4.2 µM | 82% | 71% | CCc1cccc(CC)c1-n1c(C)c(C(=O)N2CCOCC2)cc(-c2nc(-c3ccc(Cl)cc3)cs2)c1=O
 |  |  |  |  | 0.87 µM | 2 µM | 91% | 83% | CCc1ccccc1-n1c2c(cc(-c3nc(-c4ccc(Cl)cc4)cs3)c1=O)C(=O)CC(C)(C)C2
 |  |  |  |  | 1.6 µM | 2.4 µM | 87% | 75% | COc1cccc(OC)c1-n1c2c(cc(-c3nc(-c4ccc(Cl)cc4)cs3)c1=O)C(=O)CC(C)(C)C2
240 nm/s | < 1 µg/mL | 7 min |  |  |  | 10 µM | 81% | 52% | CCc1cccc(CC)c1-n1c(CC2CCNC2)c(C(=O)N2CCNCC2)cc(-c2nc(-c3ccc(Cl)cc3)cs2)c1=O (stereo not given)
2750 nm/s | < 1 µg/mL | 2 min | 23% | 13% | 0.039 µM | 0.035 µM |  |  | CCc1cccc(CC)c1-n1c(C=C(C)C)c(C(=O)N2CCNC(=O)C2)cc(-c2nc(-c3ccc(Cl)cc3)cs2)c1=O
 |  |  |  |  | 0.91 µM | 1 µM | 104% | 95% | CCc1cccc(CC)c1-n1c(C)c(C(=O)NCCCNC)cc(-c2nc(-c3ccc(Cl)cc3)cs2)c1=O
 |  |  |  |  | 2 µM | 0.38 µM | 97% | 89% | CCc1cccc(CC)c1-n1c(C)c(C(=O)NCCN)cc(-c2nc(-c3ccc(Cl)cc3)cs2)c1=O
430 nm/s | < 1 µg/mL | 17 min |  |  | 0.049 µM | 0.055 µM | 107% | 96% | CCc1cccc(CC)c1-n1c(CC2CC2)c(C(=O)N2CCNCC2)cc(-c2nc(-c3ccc(Cl)cc3)cs2)c1=O

SMILES | Papp [1] | solubility kinetic at 6 h [2] | t1/2 [3] | Activity [4] | Activity [5] | IC50 [6] | IC50 [7] | inhibition [8] | inhibition [9]
CCc1cccc(CC)c1-n1c(C=C(C)C)c(C(=O)N2C[C@H]3CC[C@@H](C2)N3)cc(-c2nc(-c3ccc(Cl)cc3)cs2)c1=O | 890 nm/s | < 1 µg/mL | > 30 min | 11% | 10% | 0.06 µM | 0.094 µM |  | 
CCc1cccc(CC)c1-n1c(C=C(C)C)c(C(=O)N2C3CCC2CNC3)cc(-c2nc(-c3ccc(Cl)cc3)cs2)c1=O | 990 nm/s | < 1 µg/mL | 9 min | 32% | 18% | 0.047 µM | 0.062 µM |  | 
